Values after ≈ are worked out from the molar mass of the structure shown.
What was measured:
[1] = target: Plasmepsin 4 (Plasmodium falciparum, UniProt Q17SB2); assay: Inhibition of Plasmodium falciparum plasmepsin 4 using DABCYL-Glu-Arg-Nle-Phe-Leu-Ser-Phe-Pro-EDANS as substrate preincubated for 30 mins followed by substrate addition measured every 1 min within 8 to 15 mins by FRET assay
Summary of the method: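 Plm IV in 0.1 M NaOAc pH 4.5 with 10% glycerol; compounds tested at 0.01–100 μM, preincubated with enzyme 30 min at 37 °C. […] Fluorescence (Ex 336/Em 490 nm) read at 37 °C; rate taken from the linear interval. Triplicate; IC50 fitted from rates; pepstatin A control.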

[2] = Solubility of the compound in Tris-buffer at pH 7.4 after 16 hrs by HPLC method; assay type: physicochemical; conditions: for solubility at 16 h: Tris buffer, pH 7.4
Summary of the method: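 A DMSO stock (≈10 mg/mL) was diluted 10 µL into 2 mL of 0.05 M TRIS pH 7.4 (0.5% DMSO final) and shaken 16 h at 25 °C. After filtering off the precipitate, the solution was quantified by reversed-phase HPLC (UV 210 or 254 nm) against a methanol-diluted ≈0.05 mg/mL standard. Working range ≈0.005-0.05 mg/mL.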

[3] = target: Plasmepsin I (Plasmodium falciparum, UniProt P39898); assay: Inhibition of Plasmodium falciparum plasmepsin-1 using DABCYL-Glu-Arg-Nle-Phe-Leu-Ser-Phe-Pro-EDANS as substrate preincubated for 30 mins followed by substrate addition measured every 1 min within 8 to 15 mins by FRET assay
Sequence of Plasmepsin I (P39898 whole entry): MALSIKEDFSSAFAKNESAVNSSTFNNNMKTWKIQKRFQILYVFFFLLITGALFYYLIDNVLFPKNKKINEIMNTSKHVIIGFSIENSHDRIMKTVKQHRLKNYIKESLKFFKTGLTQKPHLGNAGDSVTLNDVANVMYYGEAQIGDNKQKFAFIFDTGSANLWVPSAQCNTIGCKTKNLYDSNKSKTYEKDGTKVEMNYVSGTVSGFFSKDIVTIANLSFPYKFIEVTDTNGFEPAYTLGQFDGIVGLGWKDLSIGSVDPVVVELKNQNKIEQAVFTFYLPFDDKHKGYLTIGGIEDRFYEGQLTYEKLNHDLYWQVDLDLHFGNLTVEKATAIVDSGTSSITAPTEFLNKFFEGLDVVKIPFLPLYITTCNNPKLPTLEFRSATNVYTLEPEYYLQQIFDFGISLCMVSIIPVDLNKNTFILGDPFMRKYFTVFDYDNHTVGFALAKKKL
Summary of the method: (§1)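 Test compounds at 0.01-100 μM preincubated with enzyme in 0.1 M NaOAc pH 4.5, 10% glycerol, for 30 min at 37 °C. […] Fluorescence (Ex 336, Em 490 nm) read at 37 °C. Rate taken from the linear interval only. Triplicate experiments, IC50 from dose-response fit.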

[4] = target: Plasmepsin II (Plasmodium falciparum, UniProt P46925); assay: Inhibition of Plasmodium falciparum plasmepsin-2 using DABCYL-Glu-Arg-Nle-Phe-Leu-Ser-Phe-Pro-EDANS as substrate preincubated for 30 mins followed by substrate addition measured every 1 min within 8 to 15 mins by FRET assay; summary of the method: as §1
Sequence of Plasmepsin II (P46925 whole entry): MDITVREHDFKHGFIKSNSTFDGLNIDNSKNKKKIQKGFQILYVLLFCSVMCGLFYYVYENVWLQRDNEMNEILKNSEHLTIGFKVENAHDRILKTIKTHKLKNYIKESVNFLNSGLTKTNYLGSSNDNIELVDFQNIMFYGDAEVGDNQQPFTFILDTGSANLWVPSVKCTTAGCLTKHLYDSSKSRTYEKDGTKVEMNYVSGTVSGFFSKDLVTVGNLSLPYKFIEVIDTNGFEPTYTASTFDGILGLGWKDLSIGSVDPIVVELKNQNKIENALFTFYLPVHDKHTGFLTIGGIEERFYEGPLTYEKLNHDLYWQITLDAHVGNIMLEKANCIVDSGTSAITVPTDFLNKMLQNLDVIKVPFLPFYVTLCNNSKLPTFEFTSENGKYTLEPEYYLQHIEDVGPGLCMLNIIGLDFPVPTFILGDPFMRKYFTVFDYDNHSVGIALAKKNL

[5] = target: Cathepsin D (Homo sapiens, UniProt P07339); assay: Inhibition of human cathepsin D using DABCYL-Glu-Arg-Nle-Phe-Leu-Ser-Phe-Pro-EDANS as substrate preincubated for 30 mins followed by substrate addition measured every 1 min within 8 to 15 mins by FRET assay
Sequence of Cathepsin D (P07339 65-162 limits assumed): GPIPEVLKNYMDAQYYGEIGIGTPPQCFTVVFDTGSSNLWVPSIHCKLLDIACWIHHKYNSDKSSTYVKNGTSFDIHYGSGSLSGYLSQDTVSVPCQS
Sequence of Cathepsin D (P07339 169-412 limits assumed): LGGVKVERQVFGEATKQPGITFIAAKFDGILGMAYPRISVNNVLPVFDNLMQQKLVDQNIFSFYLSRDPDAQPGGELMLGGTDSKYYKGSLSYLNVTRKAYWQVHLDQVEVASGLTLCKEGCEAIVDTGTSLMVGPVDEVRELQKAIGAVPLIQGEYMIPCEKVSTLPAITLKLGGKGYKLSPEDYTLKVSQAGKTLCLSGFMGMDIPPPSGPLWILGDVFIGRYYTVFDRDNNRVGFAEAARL

[6] = target: Plasmepsin I (Plasmodium falciparum) (UniProt P39898); assay: Inhibition of Plasmodium falciparum plasmepsin-1 using DABCYL-Glu-Arg-Nle-Phe-Leu-Ser-Phe-Pro-EDANS as substrate preincubated for 30 mins followed by substrate addition measured every 1 min within 8 to 15 mins by FRET assay
Sequence of Plasmepsin I (Plasmodium falciparum) (P39898 whole entry, looked up): as the sequence (P39898 whole entry) above

Sequence of Plasmepsin 4 (Q17SB2 whole entry): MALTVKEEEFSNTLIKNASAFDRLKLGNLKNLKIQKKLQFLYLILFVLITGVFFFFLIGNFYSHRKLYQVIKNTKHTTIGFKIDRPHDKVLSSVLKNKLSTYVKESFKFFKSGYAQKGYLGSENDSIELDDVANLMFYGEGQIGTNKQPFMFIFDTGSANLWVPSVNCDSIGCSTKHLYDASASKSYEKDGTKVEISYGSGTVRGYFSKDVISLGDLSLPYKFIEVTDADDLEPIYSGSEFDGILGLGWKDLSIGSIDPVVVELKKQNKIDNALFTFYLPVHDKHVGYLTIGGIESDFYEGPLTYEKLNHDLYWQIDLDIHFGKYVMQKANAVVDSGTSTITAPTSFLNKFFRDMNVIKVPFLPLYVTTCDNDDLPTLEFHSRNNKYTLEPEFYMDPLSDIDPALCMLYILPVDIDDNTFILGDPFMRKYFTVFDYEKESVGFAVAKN

| SMILES | IC50 [1] [nM] | solubility at 16 h [2] [µg/mL] | IC50 [3] [nM] | IC50 [4] [nM] | IC50 [5] [nM] | solubility ([2]; buffer, pH 7.4, 16 h) [µg/mL] | IC50 [6] [nM] |
| --- | --- | --- | --- | --- | --- | --- | --- |
| Nc1nc2cc(-c3ccc(CCCc4ccccc4)cc3)ccc2c(=O)n1C[C@@H]1CC[C@H](c2ccccc2)O1 | 130 | < 0.01 | – | – | – | – | – |
| CCCCCc1ccc(-c2ccc3c(=O)n(C[C@@H]4CC[C@H](c5ccccc5)O4)c(N)nc3c2)cc1 | 100 | < 0.01 | – | – | – | – | – |
| Nc1nc2cc(-c3ccccc3)cc(-c3ccc(C(=O)O)cc3)c2c(=O)n1C[C@@H]1CC[C@H](c2ccccc2)O1 | 500 | – | 600 | 280 | 20000 | – | – |
| Nc1nc2cc(-c3ccccc3)cc(-c3ccc(C(=O)O)cc3)c2c(=O)n1CC1CCCO1 (racemic) | 1400 | – | 3500 | 330 | 100000 | – | – |
| CCCCCCCCc1cc(CCC(=O)O)c2c(=O)n(CC3CCCO3)c(N)nc2c1 (racemic) | 110 | – | 20 | 22 | 430 | – | – |
| Nc1nc2cc(-c3ccc(CCCc4ccccc4)cc3)ccc2c(=O)n1CC1CCCO1 (racemic) | 100 | – | 1300 | 700 | > 100000 | – | – |
| CCCCCc1ccc(-c2cc(CCC(=O)O)c3c(=O)n(CC4CCCO4)c(N)nc3c2)cc1 (racemic) | 42 | 0.1 (≈ 0.216 µM) | 50 | 27 | 21000 | – | – |
| CCCCCc1ccc(-c2cc(-c3ccc(C(=O)O)cc3)c3c(=O)n(CC4CCCO4)c(N)nc3c2)cc1 (racemic) | 45 | 0.03 (≈ 0.0586 µM) | 2400 | 23 | 29000 | – | – |
| Nc1nc2cc(-c3ccccc3)cc(-c3cccnc3)c2c(=O)n1CC1CCCO1 (racemic) | 1500 | – | 3000 | 480 | 71000 | – | – |
| Nc1nc2cc(-c3ccc(CCCc4ccccc4)cc3)cc(CCC(=O)O)c2c(=O)n1CC1CCCO1 (racemic) | 30 | – | 740 | 80 | 13000 | 0.01 (≈ 0.0195 µM) | – |
| Nc1nc2cc(-c3ccccc3)cc(-c3ccncc3)c2c(=O)n1CC1CCCO1 (racemic) | 2400 | – | 5000 | 1000 | > 100000 | – | – |
| CCCCCc1ccc(-c2ccc3c(=O)n(CC4CCCO4)c(N)nc3c2)cc1 (racemic) | 92 | – | 700 | 75 | 3200 | – | – |
| Nc1cccc(-c2cc(-c3ccccc3)cc3nc(N)n(CC4CCCO4)c(=O)c23)c1 (racemic) | 1000 | – | 2000 | 820 | 93000 | – | – |
| Nc1nc2cc(-c3ccccc3)cc(-c3cccc(C(=O)O)c3)c2c(=O)n1CC1CCCO1 (racemic) | 1500 | – | 1000 | 500 | 98000 | – | – |
| NC(=O)c1ccc(-c2cc(-c3ccccc3)cc3nc(N)n(CC4CCCO4)c(=O)c23)cc1 (racemic) | 2500 | – | 3400 | 600 | > 100000 | – | – |
| CC(C)CC(=O)N[C@H](C(=O)N[C@H](C(=O)N[C@@H](CC(C)C)[C@@H](O)CC(=O)N[C@@H](C)C(=O)N[C@@H](CC(C)C)[C@@H](O)CC(=O)O)C(C)C)C(C)C [PEPSTATIN] | 0.3 | – | 0.42 | – | – | – | 0.42 |
| Oc1ccc(/C=C/c2cc(O)cc(O)c2)cc1 [RESVERATROL] | – | – | – | – | 138000 | – | – |

— ChEMBL document CHEMBL4219216, “2-Aminoquinazolin-4(3H)-one based plasmepsin inhibitors with improved hydrophilicity and selectivity” (Bioorg Med Chem, 2018)
